Experimental data as given in ChEMBL document CHEMBL4325926, “Potent Antimalarial 2-Pyrazolyl Quinolone bc 1 (Qi) Inhibitors with Improved Drug-like Properties” (ACS Med Chem Lett, 2018).
Converted amounts (≈) assume the structure as drawn. The source made the active and inactive calls. The calls are words filed in the database; no cut-off is given here.

What was measured:
Plasmodium falciparum [1] = assay: Antimalarial activity against chloroquine-sensitive Plasmodium falciparum 3D7 measured after 48 hrs by SYBR green1 dye based fluorescence assay; type: functional, organism-based; conditions: 3D7, 48 h
[2] = Therapeutic index, ratio of IC50 for human HepG2 cells to IC50 for chloroquine-sensitive Plasmodium falciparum 3D7
[3] = Aqueous solubility of the compound in pH 7.4 phosphate buffered saline; type: physicochemical
Outline: (§1)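 In vitro DMPK measurements performed by an external DMPK group. Aqueous solubility measured in pH 7.4 PBS buffer. Protein binding measured in human plasma.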

HepG2 = assay: Cytotoxicity against human HepG2 cells after 24 hrs by MTT assay; type: cell-based; conditions: HepG2, 24 h
Plasmodium falciparum [4] = assay: Antimalarial activity against chloroquine-resistant Plasmodium falciparum W2 measured after 48 hrs by SYBR green1 dye based fluorescence assay; type: functional, organism-based; conditions: W2, 48 h
Plasmodium falciparum [5] = assay: Antimalarial activity against Plasmodium falciparum TX13 expressing yeast dihydroorotate dehydrogenase at >1000 nM; type: functional, organism-based
Plasmodium falciparum [6] = assay: Antimalarial activity against chloroquine-resistant Plasmodium falciparum TM90C2B harboring Y268S mutant measured after 48 hrs by SYBR green1 dye based fluorescence assay; type: functional, organism-based
[7] = Inhibition of Plasmodium falciparum cytochrome bc1 complex using cytochrome-c as substrate and decylubiquinol as donor by spectrophotometric method
[8] = Inhibition of recombinant Plasmodium falciparum NDH2 expressed in Escherichia coli using NADH as substrate
[9] = Protein binding in human plasma; type: ADME, cell-free; conditions: read-out: PPB; outline: as §1

COc1ccc2c(=O)cc(-c3cnn(Cc4ccc(OC(F)(F)F)cc4)c3)[nH]c2c1
IC50 (Plasmodium falciparum [1]): 419 nM

O=c1cc(-c2cnn(Cc3ccc(OC(F)(F)F)cc3)c2)[nH]c2ccccc12
IC50 (Plasmodium falciparum [1]): 74 nM

CCc1c(-c2cnn(Cc3ccc(OC(F)(F)F)cc3)c2)[nH]c2ccccc2c1=O
selectivity ratio [2]: 219 | IC50 (Plasmodium falciparum [1]): 88 nM | solubility [3]: 0.2 µM (≈ 0.0827 µg/mL) | IC50 (HepG2): 19300 nM

COc1ccc2c(=O)c(Cl)c(-c3cnn(Cc4ccc(OC(F)(F)F)cc4)c3)[nH]c2c1
IC50 (Plasmodium falciparum [4]): 11 nM | Activity (Plasmodium falciparum [5]): inactive | IC50 (Plasmodium falciparum [6]): 110 nM | IC50 (Plasmodium falciparum [1]): 91 nM

COc1ccc2c(=O)c(C)c(-c3cnn(Cc4ccc(OC(F)(F)F)cc4)c3)[nH]c2c1
IC50 (Plasmodium falciparum [4]): 15 nM | IC50 (Plasmodium falciparum [6]): 500 nM | selectivity ratio [2]: 333 | IC50 (Plasmodium falciparum [1]): 33 nM | solubility [3]: 0.3 µM (≈ 0.129 µg/mL) | IC50 [7]: 0.75 nM | IC50 [8]: 1000 nM | IC50 (HepG2): 11000 nM

Cc1c(-c2ccc(Cc3ccc(OC(F)(F)F)cc3)cc2)[nH]c2ccccc2c1=O
solubility [3]: 0.03 µM (≈ 0.0123 µg/mL)

COc1ccc2c(=O)cc(-c3ccn(Cc4ccc(OC(F)(F)F)cc4)n3)[nH]c2c1
IC50 (Plasmodium falciparum [1]): 541 nM

CCOC(=O)c1c(-c2cnn(Cc3ccc(OC(F)(F)F)cc3)c2)[nH]c2ccccc2c1=O
IC50 (Plasmodium falciparum [1]): 89 nM

O=C1C(O)=C([C@H]2CC[C@H](c3ccc(Cl)cc3)CC2)C(=O)c2ccccc21 [ATOVAQUONE]
IC50 (Plasmodium falciparum [4]): 0.3 nM | IC50 [8]: 10000 nM

O=c1cc(-c2cnn(Cc3ccc(F)cc3)c2)[nH]c2ccccc12
IC50 (Plasmodium falciparum [1]): 160 nM

CC(C)c1c(-c2cnn(Cc3ccc(OC(F)(F)F)cc3)c2)[nH]c2ccccc2c1=O
IC50 (Plasmodium falciparum [1]): 299 nM

O=c1c(Cl)c(-c2cnn(Cc3ccc(OC(F)(F)F)cc3)c2)[nH]c2ccccc12
IC50 (Plasmodium falciparum [4]): 14 nM | selectivity ratio [2]: 171 | IC50 (Plasmodium falciparum [1]): 166 nM | fraction unbound [9]: < 0.001 | solubility [3]: 0.01 µM (≈ 0.0042 µg/mL) | IC50 (HepG2): 28400 nM

Cc1c(-c2ccc(-c3cnn(CCN4CCOCC4)c3)nc2)[nH]c2ccccc2c1=O
IC50 (Plasmodium falciparum [1]): > 1000 nM

C=C(C)[C@H]1Cc2c(ccc3c2O[C@@H]2COc4cc(OC)c(OC)cc4[C@@H]2C3=O)O1 [ROTENONE]
IC50 (HepG2): 1520 nM

O=c1cc(-c2cnn(Cc3ccc(C(F)(F)F)nc3)c2)[nH]c2ccccc12
IC50 (Plasmodium falciparum [1]): 580 nM

Cc1c(-c2ccn(Cc3ccc(OC(F)(F)F)cc3)n2)[nH]c2ccccc2c1=O
IC50 (Plasmodium falciparum [4]): 49 nM | IC50 (Plasmodium falciparum [6]): 300 nM | selectivity ratio [2]: 79 | IC50 (Plasmodium falciparum [1]): 270 nM | solubility [3]: 0.4 µM (≈ 0.16 µg/mL) | IC50 [8]: 68 nM | IC50 (HepG2): 21200 nM

Cc1c(-c2ccc(-c3cnn(CCN4CCOCC4)c3)cc2)[nH]c2ccccc2c1=O
IC50 (Plasmodium falciparum [1]): > 1000 nM

Cc1c(-c2cnn(Cc3ccc(OC(F)(F)F)cc3)c2)[nH]c2ccccc2c1=O
IC50 (Plasmodium falciparum [4]): 33 nM | selectivity ratio [2]: 130 | IC50 (Plasmodium falciparum [1]): 100 nM | solubility [3]: 0.1 µM (≈ 0.0399 µg/mL) | IC50 [8]: 837 nM | IC50 (HepG2): 13000 nM

COc1ccc2c(=O)c(Cl)c(-c3ccn(Cc4ccc(OC(F)(F)F)cc4)n3)[nH]c2c1
IC50 (Plasmodium falciparum [1]): 376 nM

Cc1c(-c2cnn(Cc3ccc(OC(F)(F)F)cc3)c2)[nH]c2cc(Cl)ccc2c1=O
IC50 (Plasmodium falciparum [1]): 50 nM

Cc1c(-c2cnn(Cc3ccc(OC(F)(F)F)cc3)c2)[nH]c2ccc(F)cc2c1=O
IC50 (Plasmodium falciparum [1]): 54 nM

Cc1c(-c2cnn(Cc3ccc(OC(F)(F)F)cc3)c2)[nH]c2cc(C(F)(F)F)ccc2c1=O
IC50 (Plasmodium falciparum [1]): 810 nM

O=c1cc(-c2cnn(CCN3CCOCC3)c2)[nH]c2ccccc12
IC50 (Plasmodium falciparum [1]): 690 nM

Cc1c(-c2cnn(CCc3ccc(OC(F)(F)F)cc3)c2)[nH]c2ccccc2c1=O
IC50 (Plasmodium falciparum [1]): > 1000 nM

Cc1c(-c2cnn(Cc3ccc(OC(F)(F)F)cc3)c2)[nH]c2cc(F)ccc2c1=O
IC50 (Plasmodium falciparum [1]): 80 nM

CC/C(=C(\c1ccccc1)c1ccc(OCCN(C)C)cc1)c1ccccc1 [TAMOXIFEN]
IC50 (HepG2): 12000 nM

Cc1c(-c2cnn(Cc3ccc(OC(F)(F)F)cc3)c2)[nH]c2ccc(Cl)cc2c1=O
IC50 (Plasmodium falciparum [1]): 110 nM
